The source made the active and inactive calls. The calls are words filed in the database; no cut-off is given here.
What was measured:
[1] = target: T1, Polyamine deacetylase HDAC10 (Homo sapiens, UniProt Q969S8); experiment: Inhibition of human HDAC10 using fluorogenic tetrapeptide RHKKAc as substrate
T1 sequence (Q969S8 whole entry): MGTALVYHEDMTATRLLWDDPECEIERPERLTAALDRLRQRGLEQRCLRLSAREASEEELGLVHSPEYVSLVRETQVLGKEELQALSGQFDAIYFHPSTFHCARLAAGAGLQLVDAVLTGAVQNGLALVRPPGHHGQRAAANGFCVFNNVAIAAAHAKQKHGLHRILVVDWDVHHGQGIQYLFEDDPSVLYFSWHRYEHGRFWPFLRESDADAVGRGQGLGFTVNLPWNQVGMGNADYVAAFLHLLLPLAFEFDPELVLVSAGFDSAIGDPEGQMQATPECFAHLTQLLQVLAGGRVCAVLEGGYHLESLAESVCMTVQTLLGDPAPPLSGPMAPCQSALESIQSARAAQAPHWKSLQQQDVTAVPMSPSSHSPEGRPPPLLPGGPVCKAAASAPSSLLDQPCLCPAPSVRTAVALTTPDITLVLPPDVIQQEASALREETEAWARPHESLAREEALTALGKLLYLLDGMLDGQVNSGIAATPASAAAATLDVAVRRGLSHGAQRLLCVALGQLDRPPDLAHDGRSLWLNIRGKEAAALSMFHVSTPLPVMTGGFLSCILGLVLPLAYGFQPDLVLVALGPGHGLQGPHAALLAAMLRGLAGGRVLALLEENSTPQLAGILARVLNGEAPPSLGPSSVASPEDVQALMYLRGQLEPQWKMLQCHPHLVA

IGROV-1 [2] = experiment: Antiproliferative activity against human IGROV1 cells assessed as growth inhibition after 72 hrs; assay type: functional, cell-based; conditions: IGROV-1, 72 h
Procedure, shortened: (§1)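 Log-phase cells seeded in duplicate in 6-well plates; drug added 24 h after seeding. Cells harvested 72 h after drug exposure and counted with a cell counter. IC50 = drug concentration giving 50% reduction in cell number versus untreated control.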

[3] = Antiproliferative activity against p53 defective cis-platinum-resistant human IGROV1/Pt1 cells assessed as growth inhibition after 72 hrs; assay type: functional, cell-based; conditions: IGROV-1/Pt1, 72 h; procedure, shortened: as §1
[4] = target: T2, Protein deacetylase HDAC6 (Homo sapiens) (UniProt Q9UBN7); experiment: Inhibition of HDAC6 in human IGROV1 cells assessed as increase in tubulin acetylation at IC80 after 4 to 24 hrs by Western blot analysis; assay type: cell-based; conditions: IGROV-1
T2 sequence (whole entry): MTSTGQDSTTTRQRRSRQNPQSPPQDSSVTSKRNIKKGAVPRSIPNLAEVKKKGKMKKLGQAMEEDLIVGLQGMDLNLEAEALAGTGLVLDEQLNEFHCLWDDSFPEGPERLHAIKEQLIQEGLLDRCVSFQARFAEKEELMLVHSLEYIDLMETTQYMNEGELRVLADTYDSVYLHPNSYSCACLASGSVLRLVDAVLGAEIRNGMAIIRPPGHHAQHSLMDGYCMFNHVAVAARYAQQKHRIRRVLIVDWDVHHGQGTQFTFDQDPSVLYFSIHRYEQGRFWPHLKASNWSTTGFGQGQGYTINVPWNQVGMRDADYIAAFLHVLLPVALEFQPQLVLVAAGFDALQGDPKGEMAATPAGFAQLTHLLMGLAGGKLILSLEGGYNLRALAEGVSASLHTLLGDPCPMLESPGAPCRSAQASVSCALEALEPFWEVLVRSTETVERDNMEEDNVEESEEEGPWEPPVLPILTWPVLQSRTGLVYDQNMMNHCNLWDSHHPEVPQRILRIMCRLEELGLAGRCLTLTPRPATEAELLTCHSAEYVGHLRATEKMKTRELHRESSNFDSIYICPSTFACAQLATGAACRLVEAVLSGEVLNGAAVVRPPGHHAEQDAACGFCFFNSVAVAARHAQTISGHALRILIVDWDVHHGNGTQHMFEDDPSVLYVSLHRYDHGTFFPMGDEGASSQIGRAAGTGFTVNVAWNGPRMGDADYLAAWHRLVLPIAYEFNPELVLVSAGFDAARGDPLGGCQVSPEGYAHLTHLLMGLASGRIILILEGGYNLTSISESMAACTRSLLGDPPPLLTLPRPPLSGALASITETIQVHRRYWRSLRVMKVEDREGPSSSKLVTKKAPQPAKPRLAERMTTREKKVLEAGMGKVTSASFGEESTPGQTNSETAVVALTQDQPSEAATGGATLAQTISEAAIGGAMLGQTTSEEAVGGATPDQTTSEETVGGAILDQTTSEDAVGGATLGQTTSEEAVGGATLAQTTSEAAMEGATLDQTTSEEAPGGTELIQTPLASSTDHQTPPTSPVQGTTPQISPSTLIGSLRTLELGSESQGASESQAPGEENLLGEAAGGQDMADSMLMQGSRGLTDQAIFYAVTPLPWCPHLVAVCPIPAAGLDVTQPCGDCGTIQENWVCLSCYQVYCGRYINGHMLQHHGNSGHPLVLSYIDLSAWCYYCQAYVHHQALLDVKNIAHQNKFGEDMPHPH
Procedure, shortened: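 Cells treated with various concentrations of HDAC inhibitors, collected, lysed and analysed by Western blotting.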

IGROV-1 [5] = experiment: Cell cycle arrest in human IGROV1 cells assessed as accumulation at S phase at IC80 after 24 hrs by propidium iodide staining-based flow cytometry (reference value: 36.81%); assay type: functional
Procedure, shortened: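 Cell-cycle distribution in IGROV-1 cells read by flow cytometry of propidium iodide–stained cells.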

SMILES	IC50 [1]	IC50 (IGROV-1 [2])	IC50 [3]	Activity [4]	Activity (IGROV-1 [5])
COc1ccc(-c2ccc(/C=C/C=C/C(=O)NO)cc2)cc1	> 100000 nM	–	–	–	–
COc1ccc(-c2ccc(/C=C/C=C/C(=O)NO)cc2)cc1C12CC3CC(CC(C3)C1)C2	> 100000 nM	1300 nM	2030 nM	inactive	22.18%

From ChEMBL document CHEMBL3232764, “Influence of the adamantyl moiety on the activity of biphenylacrylohydroxamic acid-based HDAC inhibitors” (Eur J Med Chem, 2014)
